Test results published in ChEMBL document CHEMBL2086235, “A novel thiazolidine compound induces caspase-9 dependent apoptosis in cancer cells” (Bioorg Med Chem, 2012).
The source made the active and inactive calls. No cut-off for these calls is given here.

Legend:
Huh-7 [1] = assay: Growth inhibition of human HuH7 cells incubated for 48 hrs by Giemsa staining; type: functional, cell-based
In short: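 Cells grown overnight, compound added from DMSO solution, then incubated 48 h more. Attached cells stained with Giemsa and photographed; qualitative read-out.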

Huh-7 [2] = assay: Induction of cell death in human HuH7 cells at 2.5 to 40 uM incubated for 72 hrs by SRB assay; type: functional, cell-based
In short: (§1)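 Cells seeded and grown 24 h at 37 °C, then treated 72 h in triplicate. Fixed with cold 10% TCA 1 h at 4 °C, stained with 0.4% SRB in 1% acetic acid 10 min, washed in 1% acetic acid. Dye solubilized in 10 mM Tris base; absorbance read at 515 nm. Normalized to DMSO control and Tz; three independent experiments.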

HCT-116 [3] = assay: Induction of cell death in human HCT116 cells at 2.5 to 40 uM incubated for 72 hrs by SRB assay; type: functional, cell-based; in short: as §1
MCF7 [4] = assay: Induction of cell death in human MCF7 cells at 2.5 to 40 uM incubated for 72 hrs by SRB assay; type: functional, cell-based; in short: as §1
Huh-7 [5] = assay: Induction of apoptosis in human HuH7 cells assessed as DNA fragmentation at 10 uM incubated for 48 hrs by TUNEL assay; type: functional, cell-based
In short: (§2)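 Cells grown overnight on coverslips, then exposed 48 h. Fixed in cold methanol; TUNEL done with an in situ cell death detection kit. Nuclei counterstained with Hoechst 33258 (3 μg/mL, 5 min, dark) and viewed by fluorescence microscopy.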

CAMA-1 [6] = assay: Induction of cell death in human CAMA1 cells at 0.02 uM incubated for 72 hrs by real-time cell analysis; type: functional, cell-based
In short: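 Cells (1000-5000/well) on impedance plates monitored by real-time cell analysis. Treated about 24 h after seeding, in log phase, and followed 72 h against DMSO controls. Inhibition (%) = (1 − CI treated/CI DMSO) × 100. At least three repeats.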

HepG2 [7] = assay: Cytotoxicity against human HepG2 cells incubated for 72 hrs by SRB assay; type: functional, cell-based; conditions: HepG2, 72 h
In short: (§3)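 Cells grown in DMEM with 10% FCS, 2 mM L-glutamine, NEAA and antibiotics at 37 °C, 5% CO2, then seeded at 1000–5000 cells/well and grown 24 h. Compounds were added from DMSO for 72 h, following NCI guidelines. Cells were fixed in cold 10% TCA for 1 h at 4 °C and stained with 0.4% SRB in 1% acetic acid for 10 min. Bound dye was dissolved in 10 mM Tris and absorbance read at 515 nm.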

Huh-7 [8] = assay: Cytotoxicity against human HuH7 cells incubated for 72 hrs by SRB assay; type: functional, cell-based; conditions: Huh-7, 72 h; in short: as §3
[9] = Cytotoxicity against human MV cells incubated for 72 hrs by SRB assay; type: functional, cell-based; in short: as §3
[10] = Cytotoxicity against human FOCUS cells incubated for 72 hrs by SRB assay; type: functional, cell-based; in short: as §3
HCT-116 [11] = assay: Cytotoxicity against human HCT116 cells incubated for 72 hrs by SRB assay; type: functional, cell-based; conditions: HCT-116, 72 h; in short: as §3
T47D = assay: Cytotoxicity against human T47D cells incubated for 72 hrs by SRB assay; type: functional, cell-based; in short: as §3
MCF7 [12] = assay: Cytotoxicity against human MCF7 cells incubated for 72 hrs by SRB assay; type: functional, cell-based; conditions: MCF7, 72 h; in short: as §3
BT-20 = assay: Cytotoxicity against human BT20 cells incubated for 72 hrs by SRB assay; type: functional, cell-based; conditions: BT-20, 72 h; in short: as §3
CAMA-1 [13] = assay: Cytotoxicity against human CAMA1 cells incubated for 72 hrs by SRB assay; type: functional, cell-based; conditions: CAMA-1, 72 h; in short: as §3
MFE-296 = assay: Cytotoxicity against human MFE296 cells incubated for 72 hrs by SRB assay; type: functional, cell-based; conditions: MFE-296, 72 h; in short: as §3
HepG2 [14] = assay: Induction of apoptosis in human HepG2 cells assessed as DNA fragmentation at 10 uM incubated for 48 hrs by TUNEL assay; type: functional, cell-based; in short: as §2
FOCUS [15] = assay: Induction of apoptosis in human FOCUS cells assessed as DNA fragmentation at 10 uM incubated for 48 hrs by TUNEL assay; type: functional, cell-based; in short: as §2
Huh-7 [16] = assay: Induction of apoptosis in human HuH7 cells assessed as cytochrome c release at 10 uM incubated for 48 hrs by immunostaining; type: functional, cell-based
In short: (§4)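 After 48 h exposure, coverslip-grown cells fixed in 4% paraformaldehyde, permeabilized in ice-cold acetone, blocked in 3% BSA 1 h at 37 °C. Anti-cytochrome c monoclonal applied overnight at 4 °C, then FITC anti-mouse secondary 1 h at room temperature. Diffuse cytoplasmic staining scored by fluorescence microscopy.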

FOCUS [17] = assay: Induction of apoptosis in human FOCUS cells assessed as cytochrome c release at 10 uM incubated for 48 hrs by immunostaining; type: functional, cell-based; in short: as §4
HepG2 [18] = assay: Induction of apoptosis in human HepG2 cells assessed as cytochrome c release at 10 uM incubated for 48 hrs by immunostaining; type: functional, cell-based; in short: as §4
Huh-7 [19] = assay: Cell cycle arrest in human HuH7 cells assessed as subG1/G1 phase accumulation at 5 uM incubated for 12 hrs to 24 hrs by propidium iodide staining based flow cytometry; type: functional
In short: (§5)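 Cells seeded 100,000-200,000 per dish, grown 24 h, then held a further day in starvation medium (1% FBS, 1% P/S, 1% NEAA in DMEM). Treated with compound or DMSO, harvested by trypsinization, fixed in ice-cold 70% ethanol at 4 °C. Stained 40 min at 37 °C in the dark with propidium iodide, RNase A and Triton X-100 in PBS. G1 = 2N, G2 = 4N; >4N cells gated out.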

[20] = Cell cycle arrest in human Mahlavu cells assessed as subG1/G1 phase accumulation at 5 uM incubated for 12 hrs to 24 hrs by propidium iodide staining based flow cytometry; type: functional; in short: as §5
HepG2 [21] = assay: Increase in caspase-9 activation in human HepG2 cells at 10 uM incubated for 12 hrs by Caspase Glo assay; type: functional, cell-based
In short: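 HepG2 pre-incubated 24 h at 37 °C with DMSO, then moved to fresh medium with compound. Caspase-9 activity read by Caspase-Glo after 12 h and normalized to untreated controls. Two independent experiments in duplicate.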

HepG2 [22] = assay: Increase in caspase-9 activation in human HepG2 cells at 10 uM incubated for 12 hrs in presence of caspase-3 inhibitor z-DEVD-fmk by Caspase Glo assay; type: functional, cell-based
In short: (§6)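 HepG2 pre-incubated 24 h at 37 °C with 50 μM of the named caspase inhibitor peptide or DMSO. Medium then replaced with fresh medium holding the same inhibitor plus compound. Caspase activity read by Caspase-Glo luminescence after 12 h. Values normalized to inhibitor-only wells without compound. Two independent experiments in duplicate; t-test.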

HepG2 [23] = assay: Increase in caspase-9 activation in human HepG2 cells at 10 uM incubated for 12 hrs in presence of caspase-8 inhibitor z-IETD-fmk by Caspase Glo assay; type: functional, cell-based; in short: as §6
HepG2 [24] = assay: Increase in caspase-8 activation in human HepG2 cells at 10 uM incubated for 12 hrs in presence of 50 uM caspase-3 inhibitor z-DEVD-fmk by Caspase Glo assay; type: functional, cell-based; in short: as §6
HepG2 [25] = assay: Increase in caspase-8 activation in human HepG2 cells at 10 uM incubated for 12 hrs in presence of 50 uM caspase-9 inhibitor z-LEHD-fmk by Caspase Glo assay; type: functional, cell-based; in short: as §6
Huh-7 [26] = assay: Induction of caspase-9 cleavage in human HuH7 cells at 2.5 to 5 uM incubated for 6 to 24 hrs by Western blot; type: functional, cell-based
In short: (§7)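 Huh7 treated with compound or DMSO for 6, 12 or 24 h. Lysates quantified by Bradford and heat-denatured. Blotted onto nitrocellulose and probed with antibodies to cleaved caspase-9, cleaved caspase-3 and caspase-8 (1:500, overnight at 4 °C). Bands quantified by densitometry and normalized to actin.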

Huh-7 [27] = assay: Induction of caspase-3 cleavage in human HuH7 cells at 2.5 to 5 uM incubated for 6 to 24 hrs by Western blot; type: functional, cell-based; in short: as §7
Huh-7 [28] = assay: Induction of caspase-8 cleavage in human HuH7 cells at 2.5 to 5 uM incubated for 6 to 24 hrs by Western blot; type: functional, cell-based; in short: as §7
Huh-7 (Homo sapiens) [29] = assay: Induction of cell death in human Huh7 cells at 5 uM incubated for 72 hrs by real-time cell analysis
Huh-7 (Homo sapiens) [30] = assay: Induction of cell death in human Huh7 cells at 10 uM incubated for 72 hrs by real-time cell analysis

SMILES: CCCCCCCCCCC(=O)N(CC(=O)O)C[C@@H]1CSC(c2ccccc2)N1C(=O)c1ccccc1 (stereo partly drawn)
- growth inhibition (GI) (Huh-7 [1]): inactive

SMILES: CCCCCCCCCCCCNC(=O)[C@@H]1CSC(c2ccccc2)N1C(=O)Cn1cc(C)c(=O)[nH]c1=O (stereo partly drawn)
- growth inhibition (GI) (Huh-7 [1]): inactive

SMILES: CCOC(=O)[C@@H]1CSC(c2ccccc2)N1C(=O)c1cn(CC(O)CO)nn1 (stereo partly drawn)
- growth inhibition (GI) (Huh-7 [1]): inactive

SMILES: CCCCCCC(C)NC(=O)[C@@H]1CSC(c2ccccc2)N1C(=O)Cn1cc(C)c(=O)[nH]c1=O (stereo partly drawn)
- growth inhibition (GI) (Huh-7 [1]): inactive

SMILES: CCOC(=O)[C@@H]1CSC(c2ccccc2)N1C(=O)c1cn(CCc2ccsc2)nn1 (stereo partly drawn)
- growth inhibition (GI) (Huh-7 [1]): inactive
- Activity (Huh-7 [2]): inactive
- Activity (HCT-116 [3]): inactive
- Activity (MCF7 [4]): inactive

SMILES: CCCCCCC(=O)N(CC(=O)OC)C[C@@H]1CSC(c2ccccc2)N1C(=O)c1ccccc1 (stereo partly drawn)
- growth inhibition (GI) (Huh-7 [1]): inactive

SMILES: O=C(O)CN(C[C@@H]1CSC(c2ccccc2)N1C(=O)c1ccccc1)C(=O)c1c(F)c(F)c(F)c(F)c1F (stereo partly drawn)
- growth inhibition (GI) (Huh-7 [1]): inactive

SMILES: C#CC(=O)N1C(c2ccccc2)SC[C@H]1C(=O)OCC (mixture of isomers)
- Activity (Huh-7 [5]): Active
- Activity (CAMA-1 [6]): inactive
- growth inhibition (GI) (Huh-7 [1]): Active
- Activity (Huh-7 [2]): Active
- Activity (HCT-116 [3]): Active
- Activity (MCF7 [4]): Active
- IC50 (HepG2 [7]): 10000 nM
- IC50 (Huh-7 [8]): 5300 nM
- IC50 [9]: 410 nM
- IC50 [10]: 5470 nM
- IC50 (HCT-116 [11]): 9230 nM
- IC50 (T47D): 7620 nM
- IC50 (MCF7 [12]): 4700 nM
- IC50 (BT-20): 1600 nM
- IC50 (CAMA-1 [13]): 10 nM
- IC50 (MFE-296): 500 nM
- Activity (HepG2 [14]): Active
- Activity (FOCUS [15]): Active
- Activity (Huh-7 [16]): Active
- Activity (FOCUS [17]): Active
- Activity (HepG2 [18]): Active
- Activity (Huh-7 [19]): Active
- Activity [20]: Active
- Activity (HepG2 [21]): Active
- Activity (HepG2 [22]): inactive
- Activity (HepG2 [23]): inactive
- Activity (HepG2 [24]): inactive
- Activity (HepG2 [25]): inactive
- Activity (Huh-7 [26]): Active
- Activity (Huh-7 [27]): Active
- Activity (Huh-7 [28]): inactive
- Activity (Huh-7 (Homo sapiens) [29]): 100%
- Activity (Huh-7 (Homo sapiens) [30]): 100%

SMILES: CCOC(=O)[C@@H]1CSC(c2ccccc2)N1C(=O)c1cn(CC(=O)OCc2ccccc2)nn1 (stereo partly drawn)
- growth inhibition (GI) (Huh-7 [1]): inactive

SMILES: CCOC(=O)[C@@H]1CSC(c2ccccc2)N1C(=O)c1cn(CCCNC(=O)C(F)(F)F)nn1 (stereo partly drawn)
- growth inhibition (GI) (Huh-7 [1]): inactive

SMILES: CC[C@@]1(O)C(=O)OCc2c1cc1n(c2=O)Cc2cc3ccccc3nc2-1 [CAMPTOTHECIN]
- IC50 (HepG2 [7]): 10 nM
- IC50 (Huh-7 [8]): 150 nM
- IC50 [9]: < 1000 nM
- IC50 [10]: < 1000 nM
- IC50 (HCT-116 [11]): < 1000 nM
- IC50 (T47D): < 1000 nM
- IC50 (MCF7 [12]): < 1000 nM
- IC50 (BT-20): 70 nM
- IC50 (CAMA-1 [13]): 70 nM
- IC50 (MFE-296): < 1000 nM

SMILES: CCOC(=O)[C@@H]1CSC(c2ccccc2)N1C(=O)c1cn(CC2OCOC2(C)C)nn1 (stereo partly drawn)
- growth inhibition (GI) (Huh-7 [1]): inactive

SMILES: Cc1cn(CC(=O)N2C(c3ccccc3)SC[C@H]2C(=O)NC(C)(C)C)c(=O)[nH]c1=O (stereo partly drawn)
- growth inhibition (GI) (Huh-7 [1]): inactive
- Activity (Huh-7 [2]): inactive
- Activity (HCT-116 [3]): inactive
- Activity (MCF7 [4]): inactive

SMILES: CC(C)(C)C(=O)N(CC(=O)O)C[C@@H]1CSC(c2ccccc2)N1C(=O)c1ccccc1 (stereo partly drawn)
- growth inhibition (GI) (Huh-7 [1]): inactive

SMILES: Cc1cn(CC(=O)N2C(c3ccccc3)SC[C@H]2C(=O)NCCc2ccccc2)c(=O)[nH]c1=O (stereo partly drawn)
- growth inhibition (GI) (Huh-7 [1]): inactive

SMILES: Cc1cn(CC(=O)N2C(c3ccccc3)SC[C@H]2C(=O)NCc2ccccc2)c(=O)[nH]c1=O (stereo partly drawn)
- growth inhibition (GI) (Huh-7 [1]): inactive
